Assay [1] addresses Glycogen synthase kinase-3 beta (Homo sapiens) (UniProt P49841). Briefly: Inhibition of GSK3-beta at 1 uM relative to control.
Assay [2] in a line: Inhibition of PHK at 1 uM relative to control.
For assay [3], the target named is Mitogen-activated protein kinase 1 (Homo sapiens) (UniProt P28482). Briefly: Inhibition of ERK2 at 1 uM relative to control.
Assay [4] deals with RAC-beta serine/threonine-protein kinase (Homo sapiens) (UniProt P31751). Briefly: Inhibition of PKBbeta at 1 uM relative to control.
Sequence of RAC-beta serine/threonine-protein kinase (Homo sapiens) (P31751 whole entry): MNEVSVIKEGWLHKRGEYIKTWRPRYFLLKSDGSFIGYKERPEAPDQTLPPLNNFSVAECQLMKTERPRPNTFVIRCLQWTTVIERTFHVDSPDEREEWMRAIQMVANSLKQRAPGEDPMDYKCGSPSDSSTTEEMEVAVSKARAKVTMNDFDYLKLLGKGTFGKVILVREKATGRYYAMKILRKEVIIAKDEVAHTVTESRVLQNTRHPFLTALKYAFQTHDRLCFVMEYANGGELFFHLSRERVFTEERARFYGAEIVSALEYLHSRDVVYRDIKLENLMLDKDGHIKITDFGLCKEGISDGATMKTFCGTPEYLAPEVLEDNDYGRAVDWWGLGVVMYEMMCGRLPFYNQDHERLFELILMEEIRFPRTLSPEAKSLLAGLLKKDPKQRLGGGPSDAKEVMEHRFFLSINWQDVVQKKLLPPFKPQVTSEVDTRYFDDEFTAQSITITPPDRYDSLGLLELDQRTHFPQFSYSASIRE
Assay [5] can be described thus: Inhibition of CK1 at 1 uM relative to control.
In assay [6] the target is Protein kinase C alpha type (Homo sapiens) (UniProt P17252). As to the kind of experiment: Inhibition of PKCalpha at 1 uM relative to control.
In assay [7] the target is Serine/threonine-protein kinase Chk2 (Homo sapiens) (UniProt O96017). As to the kind of experiment: Inhibition of CHK2 at 1 uM relative to control.
Sequence of Serine/threonine-protein kinase Chk2 (Homo sapiens) (O96017 whole entry): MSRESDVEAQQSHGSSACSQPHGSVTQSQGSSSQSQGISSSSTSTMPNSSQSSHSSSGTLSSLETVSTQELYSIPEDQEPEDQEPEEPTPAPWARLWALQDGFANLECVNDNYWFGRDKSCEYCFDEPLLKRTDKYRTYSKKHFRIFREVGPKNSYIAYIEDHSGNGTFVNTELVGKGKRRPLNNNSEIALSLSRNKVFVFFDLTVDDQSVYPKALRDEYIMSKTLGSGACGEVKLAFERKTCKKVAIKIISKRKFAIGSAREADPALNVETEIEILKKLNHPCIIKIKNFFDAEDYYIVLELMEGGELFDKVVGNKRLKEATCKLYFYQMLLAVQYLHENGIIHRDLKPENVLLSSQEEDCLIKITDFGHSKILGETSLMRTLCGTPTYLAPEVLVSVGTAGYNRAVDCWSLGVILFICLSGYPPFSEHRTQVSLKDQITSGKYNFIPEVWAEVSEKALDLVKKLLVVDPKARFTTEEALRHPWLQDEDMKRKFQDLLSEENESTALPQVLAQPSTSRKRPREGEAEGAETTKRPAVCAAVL
For assay [8], the target named is T1, Serine/threonine-protein kinase BRSK2 (Homo sapiens) (UniProt Q8IWQ3).
T1 sequence (whole entry): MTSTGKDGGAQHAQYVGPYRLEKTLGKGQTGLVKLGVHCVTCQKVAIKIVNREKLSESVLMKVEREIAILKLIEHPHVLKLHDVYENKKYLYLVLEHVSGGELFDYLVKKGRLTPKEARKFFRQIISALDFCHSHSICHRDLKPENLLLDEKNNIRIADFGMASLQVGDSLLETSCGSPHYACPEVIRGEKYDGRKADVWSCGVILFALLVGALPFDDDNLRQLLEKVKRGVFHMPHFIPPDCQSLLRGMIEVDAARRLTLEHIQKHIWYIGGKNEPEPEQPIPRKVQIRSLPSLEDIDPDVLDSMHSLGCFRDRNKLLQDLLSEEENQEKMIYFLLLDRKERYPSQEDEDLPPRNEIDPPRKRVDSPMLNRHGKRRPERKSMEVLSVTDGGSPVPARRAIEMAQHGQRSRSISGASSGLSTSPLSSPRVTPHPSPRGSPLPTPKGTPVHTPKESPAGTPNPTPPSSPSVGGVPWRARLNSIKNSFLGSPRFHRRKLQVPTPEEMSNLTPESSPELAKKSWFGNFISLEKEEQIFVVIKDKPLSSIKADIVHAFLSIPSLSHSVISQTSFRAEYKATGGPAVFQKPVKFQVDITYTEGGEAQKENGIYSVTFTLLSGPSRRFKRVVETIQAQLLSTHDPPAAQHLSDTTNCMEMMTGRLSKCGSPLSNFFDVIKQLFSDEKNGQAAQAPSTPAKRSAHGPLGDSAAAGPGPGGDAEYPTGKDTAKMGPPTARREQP
Briefly: Inhibition of BRSK2 at 1 uM relative to control.

For assay [9], the target named is Dual specificity tyrosine-phosphorylation-regulated kinase 1A (Homo sapiens) (UniProt Q13627). Briefly: Inhibition of DYRK1A at 1 uM relative to control.
For assay [10], the target named is T2, 5'-AMP-activated protein kinase subunit beta-1 (Homo sapiens) (UniProt Q9Y478).
T2 sequence (whole entry): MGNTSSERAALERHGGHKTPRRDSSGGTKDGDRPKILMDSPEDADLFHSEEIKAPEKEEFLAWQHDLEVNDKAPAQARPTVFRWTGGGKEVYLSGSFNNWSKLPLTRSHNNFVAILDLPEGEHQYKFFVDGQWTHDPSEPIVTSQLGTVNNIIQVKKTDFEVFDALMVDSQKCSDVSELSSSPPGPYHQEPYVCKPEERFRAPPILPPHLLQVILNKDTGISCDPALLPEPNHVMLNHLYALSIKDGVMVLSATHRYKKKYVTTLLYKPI
Briefly: Inhibition of AMPK at 1 uM relative to control.

In assay [11] the target is Serine/threonine-protein kinase B-raf (Homo sapiens, UniProt P15056, V600E). As to the kind of experiment: Inhibition of BRAF V600E mutant-mediated ERK phosphorylation in human WM266.4 cells. It counts as cell-based. A digest of the protocol:
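Cellular pathway read-out: ERK phosphorylation (pERK) was measured in WM266.4 melanoma cells and reported as an IC50.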

Assay [12] concerns the target RAC-alpha serine/threonine-protein kinase (Homo sapiens) (UniProt P31749). Briefly: Inhibition of PKBalpha at 1 uM relative to control.
For assay [13], the target named is T3, Dual specificity tyrosine-phosphorylation-regulated kinase 2 (Homo sapiens) (UniProt Q92630).
T3 sequence (whole entry): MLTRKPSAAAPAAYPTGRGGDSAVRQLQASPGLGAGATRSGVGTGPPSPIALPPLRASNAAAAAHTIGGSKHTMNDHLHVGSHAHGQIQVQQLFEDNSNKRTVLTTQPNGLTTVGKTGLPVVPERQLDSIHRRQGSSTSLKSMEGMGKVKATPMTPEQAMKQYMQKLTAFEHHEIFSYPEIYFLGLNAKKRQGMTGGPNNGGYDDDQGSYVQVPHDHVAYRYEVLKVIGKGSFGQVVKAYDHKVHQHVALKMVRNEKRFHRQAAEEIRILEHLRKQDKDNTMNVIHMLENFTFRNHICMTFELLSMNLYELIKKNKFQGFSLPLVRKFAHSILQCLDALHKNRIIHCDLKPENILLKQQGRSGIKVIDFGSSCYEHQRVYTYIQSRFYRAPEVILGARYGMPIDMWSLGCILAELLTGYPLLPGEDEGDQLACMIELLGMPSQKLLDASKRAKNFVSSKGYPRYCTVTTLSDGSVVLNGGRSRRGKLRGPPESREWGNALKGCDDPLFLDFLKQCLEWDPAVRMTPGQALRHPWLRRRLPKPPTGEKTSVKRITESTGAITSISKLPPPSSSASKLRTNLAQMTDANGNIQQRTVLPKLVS
Briefly: Inhibition of DYRK2 at 1 uM relative to control.

Assay [14] deals with Serine/threonine-protein kinase pim-1 (Homo sapiens) (UniProt P11309). Briefly: Inhibition of PIM1 at 1 uM relative to control.
Sequence of Serine/threonine-protein kinase pim-1 (Homo sapiens) (P11309 whole entry, looked up): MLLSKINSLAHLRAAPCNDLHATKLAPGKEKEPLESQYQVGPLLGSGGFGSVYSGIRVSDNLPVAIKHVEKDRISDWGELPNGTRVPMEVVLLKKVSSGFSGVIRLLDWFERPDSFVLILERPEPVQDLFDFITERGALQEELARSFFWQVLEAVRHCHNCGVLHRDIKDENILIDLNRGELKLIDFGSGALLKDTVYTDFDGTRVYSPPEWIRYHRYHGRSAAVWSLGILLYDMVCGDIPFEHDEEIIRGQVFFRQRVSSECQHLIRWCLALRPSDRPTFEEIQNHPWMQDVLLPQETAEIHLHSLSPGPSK
Assay [15] has as its target Myosin light chain kinase, smooth muscle (Homo sapiens) (UniProt Q15746). As to the kind of experiment: Inhibition of smooth muscle MLCK at 1 uM relative to control. It counts as tissue-based. Conditions: Muscle tissue.
The target of assay [16] is Ribosomal protein S6 kinase beta-1 (Homo sapiens) (UniProt P23443). As to the kind of experiment: Inhibition of S6K1 at 1 uM relative to control.
Sequence of Ribosomal protein S6 kinase beta-1 (Homo sapiens) (P23443 whole entry, looked up): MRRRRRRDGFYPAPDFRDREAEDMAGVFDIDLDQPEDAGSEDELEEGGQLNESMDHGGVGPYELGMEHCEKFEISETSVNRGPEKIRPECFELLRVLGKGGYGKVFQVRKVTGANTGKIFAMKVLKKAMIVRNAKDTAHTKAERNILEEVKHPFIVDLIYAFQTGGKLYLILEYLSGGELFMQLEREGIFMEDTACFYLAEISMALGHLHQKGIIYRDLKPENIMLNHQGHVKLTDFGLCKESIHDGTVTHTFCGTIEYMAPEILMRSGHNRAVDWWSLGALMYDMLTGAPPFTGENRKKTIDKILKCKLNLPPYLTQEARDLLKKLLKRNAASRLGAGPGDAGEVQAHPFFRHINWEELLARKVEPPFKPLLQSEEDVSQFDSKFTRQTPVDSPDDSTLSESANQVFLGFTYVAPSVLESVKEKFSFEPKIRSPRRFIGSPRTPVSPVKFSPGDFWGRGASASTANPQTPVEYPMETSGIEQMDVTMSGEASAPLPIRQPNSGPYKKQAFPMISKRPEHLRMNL
In assay [17] the target is Maternal embryonic leucine zipper kinase (Homo sapiens) (UniProt Q14680). Briefly: Inhibition of MELK at 1 uM relative to control.
Sequence of Maternal embryonic leucine zipper kinase (Homo sapiens) (Q14680 whole entry, looked up): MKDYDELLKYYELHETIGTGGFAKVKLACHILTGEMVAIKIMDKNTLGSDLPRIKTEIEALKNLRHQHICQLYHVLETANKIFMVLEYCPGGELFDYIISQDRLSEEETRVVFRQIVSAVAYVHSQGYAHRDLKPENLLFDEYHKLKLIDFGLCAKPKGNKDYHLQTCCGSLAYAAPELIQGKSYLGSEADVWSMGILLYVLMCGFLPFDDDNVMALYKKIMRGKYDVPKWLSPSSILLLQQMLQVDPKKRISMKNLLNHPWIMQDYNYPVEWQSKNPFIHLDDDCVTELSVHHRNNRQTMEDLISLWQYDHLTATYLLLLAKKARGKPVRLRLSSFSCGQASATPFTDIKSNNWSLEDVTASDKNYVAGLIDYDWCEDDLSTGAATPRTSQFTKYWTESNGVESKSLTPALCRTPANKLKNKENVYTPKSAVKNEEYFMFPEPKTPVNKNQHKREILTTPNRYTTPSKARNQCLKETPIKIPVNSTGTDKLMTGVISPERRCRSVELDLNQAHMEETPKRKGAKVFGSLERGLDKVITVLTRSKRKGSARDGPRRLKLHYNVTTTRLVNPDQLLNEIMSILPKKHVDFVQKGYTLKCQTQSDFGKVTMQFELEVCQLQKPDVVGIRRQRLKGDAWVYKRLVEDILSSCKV
In assay [18] the target is SRSF protein kinase 1 (Homo sapiens) (UniProt Q96SB4). As to the kind of experiment: Inhibition of SRPK1 at 1 uM relative to control.
A short description of assay [19]: Inhibition of PKA at 1 uM relative to control.
The target of assay [20] is Serine/threonine-protein kinase PAK 5 (Homo sapiens) (UniProt Q9P286). As to the kind of experiment: Inhibition of PAK5 at 1 uM relative to control.
Sequence of Serine/threonine-protein kinase PAK 5 (Homo sapiens) (Q9P286 whole entry, looked up): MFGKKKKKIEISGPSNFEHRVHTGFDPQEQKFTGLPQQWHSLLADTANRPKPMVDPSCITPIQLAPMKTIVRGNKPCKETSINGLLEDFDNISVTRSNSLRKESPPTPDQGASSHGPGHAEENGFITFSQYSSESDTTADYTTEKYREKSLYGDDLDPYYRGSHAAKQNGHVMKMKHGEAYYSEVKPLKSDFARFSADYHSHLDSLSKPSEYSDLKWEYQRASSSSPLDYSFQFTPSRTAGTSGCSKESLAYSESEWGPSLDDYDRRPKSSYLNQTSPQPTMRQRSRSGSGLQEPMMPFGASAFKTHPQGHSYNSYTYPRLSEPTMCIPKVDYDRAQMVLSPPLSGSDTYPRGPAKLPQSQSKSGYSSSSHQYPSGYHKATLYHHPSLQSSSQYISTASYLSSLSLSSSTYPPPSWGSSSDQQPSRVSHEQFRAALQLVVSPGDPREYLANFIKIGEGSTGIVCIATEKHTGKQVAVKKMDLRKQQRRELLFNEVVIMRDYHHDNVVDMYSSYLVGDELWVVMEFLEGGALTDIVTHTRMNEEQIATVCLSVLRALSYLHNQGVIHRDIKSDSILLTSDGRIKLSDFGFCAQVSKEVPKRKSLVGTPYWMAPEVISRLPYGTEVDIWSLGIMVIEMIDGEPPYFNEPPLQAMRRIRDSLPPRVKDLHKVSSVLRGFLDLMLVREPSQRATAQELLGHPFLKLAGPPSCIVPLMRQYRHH
Assay [21] concerns the target Serine/threonine-protein kinase pim-2 (Homo sapiens) (UniProt Q9P1W9). Briefly: Inhibition of PIM2 at 1 uM relative to control.
Assay [22] deals with MAP kinase-interacting serine/threonine-protein kinase 1 (Homo sapiens) (UniProt Q9BUB5). As to the kind of experiment: Inhibition of MNK1 at 1 uM relative to control.
Sequence of MAP kinase-interacting serine/threonine-protein kinase 1 (Homo sapiens) (Q9BUB5 whole entry, looked up): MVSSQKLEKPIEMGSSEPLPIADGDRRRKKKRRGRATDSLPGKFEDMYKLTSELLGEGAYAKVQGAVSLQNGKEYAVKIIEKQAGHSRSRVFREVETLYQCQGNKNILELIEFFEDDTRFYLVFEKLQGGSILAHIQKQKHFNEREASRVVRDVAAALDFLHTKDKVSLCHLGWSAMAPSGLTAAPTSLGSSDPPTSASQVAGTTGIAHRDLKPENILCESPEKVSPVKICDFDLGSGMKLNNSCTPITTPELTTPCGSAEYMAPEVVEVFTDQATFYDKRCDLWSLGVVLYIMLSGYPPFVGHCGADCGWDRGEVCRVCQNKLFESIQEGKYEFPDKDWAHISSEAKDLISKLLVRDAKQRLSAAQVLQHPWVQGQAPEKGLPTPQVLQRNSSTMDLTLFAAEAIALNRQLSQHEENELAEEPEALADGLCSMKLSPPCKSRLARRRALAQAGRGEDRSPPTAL

Sequence of Glycogen synthase kinase-3 beta (Homo sapiens) (P49841 whole entry, looked up): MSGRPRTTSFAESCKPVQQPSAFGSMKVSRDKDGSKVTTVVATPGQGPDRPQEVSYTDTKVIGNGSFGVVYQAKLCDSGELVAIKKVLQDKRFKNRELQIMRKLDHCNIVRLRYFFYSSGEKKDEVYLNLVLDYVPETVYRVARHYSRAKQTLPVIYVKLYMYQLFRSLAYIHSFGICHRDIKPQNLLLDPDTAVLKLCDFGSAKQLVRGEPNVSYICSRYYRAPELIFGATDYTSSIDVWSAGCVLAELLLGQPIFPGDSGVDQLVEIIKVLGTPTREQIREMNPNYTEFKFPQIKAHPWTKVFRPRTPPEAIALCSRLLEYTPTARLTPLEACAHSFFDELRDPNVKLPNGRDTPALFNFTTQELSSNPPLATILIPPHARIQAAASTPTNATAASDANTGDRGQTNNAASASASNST
Sequence of RAC-alpha serine/threonine-protein kinase (Homo sapiens) (P31749 whole entry): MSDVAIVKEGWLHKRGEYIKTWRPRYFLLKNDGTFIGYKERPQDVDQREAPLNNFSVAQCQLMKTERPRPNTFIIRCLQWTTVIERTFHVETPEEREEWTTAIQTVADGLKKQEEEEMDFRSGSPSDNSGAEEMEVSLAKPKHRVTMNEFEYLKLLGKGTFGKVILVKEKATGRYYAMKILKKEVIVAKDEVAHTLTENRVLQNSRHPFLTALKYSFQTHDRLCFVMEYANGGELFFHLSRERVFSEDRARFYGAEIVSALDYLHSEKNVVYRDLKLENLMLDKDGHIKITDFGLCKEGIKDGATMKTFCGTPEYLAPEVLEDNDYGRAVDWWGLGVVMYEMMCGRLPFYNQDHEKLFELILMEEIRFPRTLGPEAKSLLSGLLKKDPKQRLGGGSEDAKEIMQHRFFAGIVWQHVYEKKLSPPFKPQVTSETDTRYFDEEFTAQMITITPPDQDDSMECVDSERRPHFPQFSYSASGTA
Sequence of Serine/threonine-protein kinase pim-2 (Homo sapiens) (Q9P1W9 whole entry, looked up): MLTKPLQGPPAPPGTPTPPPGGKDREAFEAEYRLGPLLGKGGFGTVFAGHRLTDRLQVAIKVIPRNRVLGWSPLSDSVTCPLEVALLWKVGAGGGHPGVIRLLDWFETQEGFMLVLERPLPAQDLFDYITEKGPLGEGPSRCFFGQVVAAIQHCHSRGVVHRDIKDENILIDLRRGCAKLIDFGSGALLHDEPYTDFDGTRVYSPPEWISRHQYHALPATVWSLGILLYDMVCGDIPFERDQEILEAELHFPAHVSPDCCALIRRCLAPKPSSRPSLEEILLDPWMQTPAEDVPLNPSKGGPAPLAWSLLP

A word on the IC50: it is the concentration needed to halve the response being measured. A high value points to a need for much substance. For the molecule `O=C(Nc1cc(C(F)(F)F)ccc1F)Nc1ccc(Oc2ccnc3[nH]c(=O)[nH]c23)c2ccccc12`, the residual activity in [1] came out at 75%; in assay [2], 100%; in [3] it was 100%; in assay [4], 100%; in assay [5], 100%; in [6], 75%. The residual activity worked out at 100% in assay [7]; 50% in [8]; 100% in assay [9]; 100% in [10]; 100% in assay [12]; 100% in [13]. Moreover, the residual activity in [14] was 75%; in [15] it was 100%; in assay [16] it was 75%; in assay [17], 100%; in assay [18] it was 75%; in [19], 75%. Also, the residual activity in assay [20], in assay [21] and in [22] was 100% throughout. The molecule further yielded a half-inhibitory concentration (IC50) in [11] of 0.214 µM.

On to `CC(C)(C)c1cccc(NC(=O)Nc2ccc(Oc3ccnc4[nH]c(=O)[nH]c34)c3ccccc23)c1`, for which the residual activity in assay [1], in assay [2], in assay [3], in assay [4], in assay [5] and in assay [6] was 75% throughout. The residual activity in [7] worked out at 75%; in [8] it was 75%; in [9] it was 100%; in assay [10], 75%; in [12] it was 75%; in assay [13], 100%. The residual activity was 75% in [14]; 75% in assay [15]; 100% in assay [16]; 75% in assay [17]; 75% in [18]; 75% in assay [19]. Moreover, the residual activity is 75% in [20], 100% in [21] and 75% in assay [22]. Besides, the IC50 in assay [11] was 19.3 µM.

For `CSc1cc(Oc2ccnc3[nH]c(=O)[nH]c23)ccc1NC(=O)Nc1cccc(C(F)(F)F)c1`, the residual activity was 100% in assay [1]; 100% in [2]; 100% in [3]; 100% in assay [4]; 75% in assay [5]; 75% in assay [6]. Further, the residual activity in assay [7] was 100%; in [8], 50%; in assay [9] it was 100%; in assay [10] it was 100%; in assay [12] it was 100%; in assay [13] it was 100%. Also, the residual activity was found to be 100% in assay [14]; 100% in assay [15]; 100% in [16]; 100% in [17]; 75% in [18]; 100% in [19]. Also, the residual activity worked out at 75% in [20], 100% in assay [21] and 100% in assay [22]. This molecule displayed an IC50 in assay [11] of 1.3 µM.

Source of the values: ChEMBL document CHEMBL1136991, “Novel potent BRAF inhibitors: toward 1 nM compounds through optimization of the central phenyl ring” (J Med Chem, 2009).
